Converted amounts (≈) assume the structure as drawn.
Key:
[1] = system: Mycolicibacterium aurum; experiment: Inhibition of multidrug resistance efflux pump in Mycobacterium aurum ATCC 23366 assessed as inhibition of ethidium bromide efflux by measuring relative fluorescence units for ethidium bromide accumulation at 1/4 times MIC incubated for 60 mins by fluorimetric assay
In short: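 Whole-cell efflux assay: early-log cells (OD600 ~0.8) adjusted to OD600 0.4, washed into PBS; 4-6x10^7 bacteria/mL with 0.4% glucose, 0.5 mg/L ethidium bromide substrate and compound at 1/4x MIC. Fluorescence ex 544/em 590 nm at 37 °C every minute for 60 min; accumulation scored 0-4 by relative fluorescence bands. Verapamil positive, PBS negative control.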

[2] = system: Mycolicibacterium smegmatis; experiment: Antimycobacterial activity against Mycobacterium smegmatis str. MC2 155 ATCC 700084 assessed as inhibition of mycobacterial growth incubated for 24 hrs by MABA method; format: functional; details: MC2 155 ATCC 700084, 24 h
[3] = system: Mycolicibacterium aurum; experiment: Antimycobacterial activity against Mycobacterium aurum ATCC 23366 assessed as inhibition of mycobacterial growth incubated for 4 days; format: functional; details: ATCC 23366, 96 h
In short: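 HT-SPOTi agar dilution: two-fold serial dilutions of compound were mixed into Middlebrook 7H10 agar with 0.05% glycerol and 10% OADC, giving a final range of 500–0.5 µg/mL. Each well was spotted with 2x10^3 CFU of early-to-mid-log culture. Plates were incubated at 35 or 37 °C until spots appeared in control wells. Controls were DMSO-only and isoniazid. The MIC was read, in triplicate.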

[4] = system: Mycobacterium tuberculosis; experiment: Antimycobacterial activity against Mycobacterium tuberculosis mc'2-7000x assessed as inhibition of mycobacterial growth; format: functional
[5] = system: Mycobacterium tuberculosis; experiment: Antimycobacterial activity against Mycobacterium tuberculosis H37Rv ATTC 27294 assessed as inhibition of mycobacterial growth incubated for 7 days; format: functional; details: H37Rv ATTC 27294, 168 h
In short: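 MIC by HT-SPOTi on Middlebrook 7H10 agar with 0.05% (v/v) glycerol and 10% (v/v) OADC in 96-well format. Compounds dissolved at 50 mg/mL (stock), two-fold serial dilutions, final 500-0.5 µg/mL. Each well spotted with 2 µL early-to-midlog culture (2x10^3 CFU), incubated at 37 °C until distinct spots in control wells. DMSO-only and isoniazid controls; triplicate.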

[6] = Cytotoxic activity against human THP1 cells assessed as reduction in cell viability incubated for 48 hrs by […] based assay; design: species or system THP-1; details: THP1 cells
In short: (§1)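 RAW264.7 or THP-1 cells were grown in RPMI-1640 with 10% FBS and seeded at 10^5 cells/mL. Compound was two-fold serially diluted from a 50 mg/mL stock, with a solvent-control row. Plates were held 48 h at 37 °C in 5% CO2. Wells were washed twice with PBS, with centrifugation between washes for THP-1, then given fresh RPMI plus 0.01% […]. After overnight incubation, fluorescence was read at 560/590 nm and GIC50 derived.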

[7] = Cytotoxic activity against mouse RAW264.7 cells assessed as reduction in cell viability incubated for 48 hrs by […] based assay; in short: as §1
[8] = Selectivity index, ratio of GIC50 for cytotoxicity against mouse RAW264.7 cells to MIC for Mycobacterium tuberculosis H37Rv ATTC 27294; format: toxicity, cell-based; details: read-out: Selectivity Index
In short: (§2)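 SI = GIC50 / H37Rv MIC (agar spot assay). GIC50 from cells in RPMI-1640 + 10% FBS, 37 °C, 5% CO2; 10^5 cells/mL added to two-fold compound dilutions from 50 mg/mL stock, solvent control row. 48 h exposure, washes (THP-1 centrifuged), fresh medium plus 0.01% […], overnight; fluorescence ex 560/em 590 nm.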

[9] = Selectivity index, ratio of GIC50 for cytotoxicity against human THP1 cells to MIC for Mycobacterium tuberculosis H37Rv ATTC 27294; format: toxicity, cell-based, THP-1; details: read-out: Selectivity Index; in short: as §2

| Structure (SMILES) | Activity [1] [RFU] | MIC [2] [µg/mL] | MIC [3] [µg/mL] | MIC [4] [µg/mL] | MIC [5] [µg/mL] | GI50 at 48 h [6] [µg/mL] | GI50 at 48 h [7] [µg/mL] | selectivity ratio [8] | selectivity ratio [9] |
| --- | --- | --- | --- | --- | --- | --- | --- | --- | --- |
| Cc1cc(CNCCc2ccccc2)c(C)n1-c1ccc(Cl)cc1 | 2 | 32 (≈ 94.4 µM) | 16 (≈ 47.2 µM) | 4 (≈ 11.8 µM) | 1 (≈ 2.95 µM) | 7.3 (≈ 21.5 µM) | 9.9 (≈ 29.2 µM) | 10 | 7.3 |
| Cc1cccc(-n2c(C)cc(CN3CCN(C4C5CC6CC(C5)CC4C6)CC3)c2C)c1 (configuration not stated) | 2 | 64 (≈ 153 µM) | 500 (≈ 1200 µM) | 32 (≈ 76.6 µM) | 16 (≈ 38.3 µM) | 37 (≈ 88.6 µM) | 22 (≈ 52.7 µM) | 1.4 | 2.3 |
| Cc1cc(CN2CCN(C3C4CC5CC(C4)CC3C5)CC2)c(C)n1-c1ccccc1F (configuration not stated) | 1 | 13 (≈ 30.8 µM) | 250 (≈ 593 µM) | 1 (≈ 2.37 µM) | 3.9 (≈ 9.25 µM) | 26 (≈ 61.7 µM) | 11 (≈ 26.1 µM) | 2.8 | 6.7 |
| Cc1cc(CN2CCN(C3C[C@@H]4CC[C@H]3C4)CC2)c(C)n1-c1ccc(Cl)cc1 (mixture of isomers) | 1 | 27 | 16 | 2 | 1.9 | 16 | 5.6 | 2.9 | 8.4 |
| Cc1c(CN2CCN(C3CC4CCC3C4)CC2)cc(-c2ccc(Cl)cc2)n1-c1ccc(Cl)cc1 (mixture of isomers) | – | 64 | 250 | 64 | – | 429 | – | – | 6.7 |
| Cc1c(CNCc2ccccc2)cc(-c2ccc(Cl)cc2)n1-c1ccc(Cl)cc1 | 1 | 8 (≈ 19 µM) | 1 (≈ 2.37 µM) | 16 (≈ 38 µM) | – | 99 (≈ 235 µM) | – | – | 6.1 |
| Cc1cc(CN2CCN(C3CCCCC3)CC2)c(C)n1-c1ccc(Cl)cc1 | 4 | 27 (≈ 70 µM) | 31 (≈ 80.3 µM) | 8 (≈ 20.7 µM) | 3.9 (≈ 10.1 µM) | 16 (≈ 41.5 µM) | 5.5 (≈ 14.2 µM) | 1.4 | 4.1 |
| Cc1c(CN2CCN(C34CC5CC(CC(C5)C3)C4)CC2)cc(-c2ccc(Cl)cc2)n1-c1ccc(Cl)cc1 | 3 | 3.3 (≈ 6.17 µM) | 62 (≈ 116 µM) | 0.5 (≈ 0.935 µM) | 7.8 (≈ 14.6 µM) | 35 (≈ 65.5 µM) | 23 (≈ 43 µM) | 2.9 | 4.5 |
| Cc1cc(CNC2CCCCC2)c(C)n1-c1ccc(Cl)cc1 | 2 | 8 (≈ 25.2 µM) | 7.8 (≈ 24.6 µM) | 0.5 (≈ 1.58 µM) | 0.2 (≈ 0.631 µM) | 7.4 (≈ 23.4 µM) | 10 (≈ 31.6 µM) | 50 | 37 |
| Cc1c(CNC2CCCCC2)cc(-c2ccc(Cl)cc2)n1-c1ccc(Cl)cc1 | 2 | 4 (≈ 9.68 µM) | 1 (≈ 2.42 µM) | 8 (≈ 19.4 µM) | – | 3.9 (≈ 9.43 µM) | – | – | 0.5 |
| Cc1cc(CNCc2ccccc2)c(C)n1-c1ccc(Cl)cc1 | 2 | 4 (≈ 12.3 µM) | 1.9 (≈ 5.85 µM) | 0.5 (≈ 1.54 µM) | 0.5 (≈ 1.54 µM) | 7.2 (≈ 22.2 µM) | 5.5 (≈ 16.9 µM) | 11 | 14 |
| Cc1cc(CNC2C3CC4CC(C3)CC2C4)c(C)n1-c1ccc(Cl)cc1 (configuration not stated) | 1 | 16 (≈ 43.4 µM) | 62 (≈ 168 µM) | 1 (≈ 2.71 µM) | 1.9 (≈ 5.15 µM) | 15 (≈ 40.7 µM) | 19 (≈ 51.5 µM) | 10 | 7.8 |
| Cc1c(CN2CCN(c3ccccc3)CC2)c(CN2CCN(c3ccccc3)CC2)c(C)n1-c1ccc(Cl)cc1 | 2 | > 64 | 250 (≈ 451 µM) | > 64 | 31 (≈ 55.9 µM) | 113 (≈ 204 µM) | 500 (≈ 902 µM) | 16 | 3.6 |

From ChEMBL document CHEMBL3797154, “Design and Synthesis of 1-((1,5-Bis(4-chlorophenyl)-2-methyl-1H-pyrrol-3-yl)methyl)-4-methylpiperazine (BM212) and N-Adamantan-2-yl-N'-((E)-3,7-dimethylocta-2,6-dienyl)ethane-1,2-diamine (SQ109) Pyrrole Hybrid Derivatives: Discovery of Potent Antitubercular Agents Effective against …” (J Med Chem, 2016)
